Measured values published in ChEMBL document CHEMBL1137992, “Long hydrocarbon chain keto diols and diacids that favorably alter lipid disorders in vivo” (J Med Chem, 2004).

What was measured:
Type in all cases: functional
Rattus norvegicus [1] = test: Amount of HDL-cholesterol in obese Zucker rats at pre-treatment at a dose of 100 mg/kg/day
In short: (§1)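 Female Zucker fatty rats [Crl:(Zuc)-faBR], 10–12 weeks old (400–500 g), dosed once daily by oral gavage in 20% EtOH/80% PEG-200 (dose volume 0.25% of body weight). Rats were fasted 6 h and bled before dosing and at day 7 (orbital plexus), and at day 14 (cardiac puncture). Serum cholesterol fractions came from Superose 6 gel-filtration lipoprotein profiles (% peak area × serum total cholesterol). Values are mean ± SEM.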

Rattus norvegicus [2] = test: Amount of glucose in obese Zucker rats at pre-treatment at a dose of 10 mg/kg/day
In short: (§2)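 Female Zucker fatty rats [Crl:(Zuc)-faBR], 10–12 weeks old (400–500 g), gavaged daily with vehicle (20% EtOH/80% PEG-200, 0.25% of body weight) or compound. After a 6-h fast, blood glucose was read by glucometer from tail-prick blood of unanesthetized rats before dosing and after 1 and 2 weeks. Values are mean ± SEM.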

Rattus norvegicus [3] = test: Amount of HDL-cholesterol in obese Zucker rats after 1 week of treatment at a dose of 3 mg/kg/day; in short: as §1
Rattus norvegicus [4] = test: Amount of glucose in obese Zucker rats after 2 weeks of treatment at a dose of 0 mg/kg/day; in short: as §2
Rattus norvegicus [5] = test: Amount of insulin in obese Zucker rats at pre-treatment at a dose of 10 mg/kg/day
In short: (§3)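 Female obese Zucker rats [Crl:(Zuc)-faBR], 400–500 g, given daily oral gavage in 20% EtOH/80% PEG-200 for up to 14 days. After a 6-h fast, serum was collected pretreatment and at day 7 (orbital bleed) and day 14 (cardiac puncture) and stored at -80 °C. Insulin was measured by ELISA. Values are mean ± SEM.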

Rattus norvegicus [6] = test: Amount of non-HDL-cholesterol in obese Zucker rats after 2 weeks of treatment at a dose of 30 mg/kg/day
In short: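 Female obese Zucker fatty rats [Crl:(Zuc)-faBR], 10–12 weeks old (400–500 g), on chow. Compound in 20% EtOH/80% PEG-200 (v/v) given by daily oral gavage. After a 6-h fast, serum was taken before dosing and at 7 days (orbital plexus), and at 14 days (cardiac puncture). Lipoprotein cholesterol came from Superose 6HR gel-filtration profiles × serum total cholesterol. Mean ± SEM.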

Rattus norvegicus [7] = test: Amount of insulin in obese Zucker rats after 2 weeks of treatment at a dose of 0 mg/kg/day; in short: as §3
Rattus norvegicus [8] = test: Amount of insulin in obese Zucker rats at pre-treatment at a dose of 100 mg/kg/day; in short: as §3
Rattus norvegicus [9] = test: Amount of insulin in obese Zucker rats after 2 weeks of treatment at a dose of 10 mg/kg/day; in short: as §3
Rattus norvegicus [10] = test: Amount of glucose in obese Zucker rats after 2 weeks of treatment at a dose of 3 mg/kg/day; in short: as §2
Rattus norvegicus [11] = test: Amount of non-HDL-cholesterol in obese Zucker rats after 1 week of treatment at a dose of 3 mg/kg/day; in short: as §1
Rattus norvegicus [12] = test: Amount of glucose in obese Zucker rats at pre-treatment at a dose of 3 mg/kg/day; in short: as §2
Rattus norvegicus [13] = test: Amount of glucose in obese Zucker rats after 2 weeks of treatment at a dose of 30 mg/kg/day; in short: as §2
Rattus norvegicus [14] = test: Amount of insulin in obese Zucker rats after 2 weeks of treatment at a dose of 30 mg/kg/day; in short: as §3
Rattus norvegicus [15] = test: Percent decrease in triglycerides in obese Zucker rats after 2 weeks of treatment at a dose of 100 mg/kg/day; set-up: scale not given: the % may be the effect or the level left
In short: (§4)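 Female Zucker fatty rats [Crl:(Zuc)-faBR], 10–12 weeks, 400–500 g, acclimated 7 days on chow. Compound or vehicle (20% EtOH/80% PEG-200) given by daily oral gavage for 2 weeks, 0–100 mg/kg/day. After a 6 h fast, blood was taken before dosing, at 1 wk and at 2 wk. Serum lipids, NEFA and insulin (ELISA) were measured; glucose by glucometer. HDL/non-HDL-C came from Superose 6 gel-filtration profiles. Values are % change from pretreatment, mean ± SEM.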

Rattus norvegicus [16] = test: Amount of insulin in obese Zucker rats after 1 week of treatment at a dose of 30 mg/kg/day; in short: as §3
Rattus norvegicus [17] = test: Amount of non-HDL-cholesterol in obese Zucker rats after 2 weeks of treatment at a dose of 100 mg/kg/day; in short: as §1
Rattus norvegicus [18] = test: Amount of nonesterified fatty acids in obese Zucker rats after 2 weeks of treatment at a dose of 0 mg/kg/day
In short: (§5)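 Female Zucker fatty rats [Crl:(Zuc)-faBR], 10–12 weeks old (400–500 g), dosed once daily by oral gavage in 20% EtOH/80% PEG-200 for up to 14 days. After a 6-h fast, serum was taken pre-dose, at day 7 (orbital venous plexus, O2/CO2 anaesthesia) and at day 14 (cardiac puncture), stored at −80 °C, and assayed on a Hitachi 912 automatic analyzer. Mean ± SEM.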

Rattus norvegicus [19] = test: Percent increase in HDL-cholesterol in obese Zucker rats after 2 weeks of treatment at a dose of 30 mg/kg/day; in short: as §4
Rattus norvegicus [20] = test: Percentage change of non-HDL cholesterol levels in obese female Zucker rats after 1 week of pre-treatment at a dose of 100 mg/kg/day
In short: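 Female Zucker fatty rats [Crl:(Zuc)-faBR], 10–12 weeks old (400–500 g), acclimated 7 days and fed rodent chow. Dosed once daily by oral gavage in 20% EtOH/80% PEG-200 (v/v), at 0.25% of body weight, for 2 weeks. Blood taken after a 6-h fast: orbital plexus before dosing and at day 7, cardiac puncture at day 14. Serum lipoprotein cholesterol measured by Superose 6 gel filtration with on-line cholesterol detection. Values are % change from pretreatment, mean ± SEM.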

Rattus norvegicus [21] = test: Amount of glucose in obese Zucker rats at pre-treatment at a dose of 100 mg/kg/day; in short: as §2
Rattus norvegicus [22] = test: Amount of HDL-cholesterol in obese Zucker rats at pre-treatment at a dose of 10 mg/kg/day; in short: as §1
Rattus norvegicus [23] = test: Amount of triglycerides in obese Zucker rats after 1 week of treatment at a dose of 3 mg/kg/day; in short: as §5
Rattus norvegicus [24] = test: Amount of glucose in obese Zucker rats after 1 week of treatment at a dose of 100 mg/kg/day; in short: as §2
Rattus norvegicus [25] = test: Amount of nonesterified fatty acids in obese Zucker rats at pre-treatment at a dose of 30 mg/kg/day; in short: as §5
Rattus norvegicus [26] = test: Amount of triglycerides in obese Zucker rats after 2 weeks of treatment at a dose of 10 mg/kg/day; in short: as §5
Rattus norvegicus [27] = test: Amount of non-HDL-cholesterol in obese Zucker rats after 2 weeks of treatment at a dose of 0 mg/kg/day; in short: as §1
Rattus norvegicus [28] = test: Amount of HDL-cholesterol in obese Zucker rats after 1 week of treatment at a dose of 100 mg/kg/day; in short: as §1
Rattus norvegicus [29] = test: Amount of triglycerides in obese Zucker rats at pre-treatment at a dose of 3 mg/kg/day; in short: as §5
Rattus norvegicus [30] = test: Amount of nonesterified fatty acids in obese Zucker rats at pre-treatment at a dose of 3 mg/kg/day; in short: as §5
Rattus norvegicus [31] = test: Amount of nonesterified fatty acids in obese Zucker rats after 1 week of treatment at a dose of 100 mg/kg/day; in short: as §5

SMILES: CC(C)(CO)CCCCC(=O)CCCCC(C)(C)CO
- Activity (Rattus norvegicus [1]): 45 mg/dL
- Activity (Rattus norvegicus [2]): 112 mg/dL
- Activity (Rattus norvegicus [3]): 43 mg/dL
- Activity (Rattus norvegicus [4]): 116 mg/dL
- Activity (Rattus norvegicus [5]): 8.4 ng/mL
- Activity (Rattus norvegicus [6]): 38 mg/dL
- Activity (Rattus norvegicus [7]): 7.7 ng/mL
- Activity (Rattus norvegicus [8]): 9.6 ng/mL
- Activity (Rattus norvegicus [9]): 7.8 ng/mL
- Activity (Rattus norvegicus [10]): 103 mg/dL
- Activity (Rattus norvegicus [11]): 25 mg/dL
- Activity (Rattus norvegicus [12]): 118 mg/dL
- Activity (Rattus norvegicus [13]): 120 mg/dL
- Activity (Rattus norvegicus [14]): 9.8 ng/mL
- Activity (Rattus norvegicus [15]): -33%
- Activity (Rattus norvegicus [16]): 9.1 ng/mL
- Activity (Rattus norvegicus [17]): 32 mg/dL
- Activity (Rattus norvegicus [18]): 1.6 mg/dL
- Activity (Rattus norvegicus [19]): 42%
- Change (Rattus norvegicus [20]): -23%
- Activity (Rattus norvegicus [21]): 114 mg/dL
- Activity (Rattus norvegicus [22]): 46 mg/dL
- Activity (Rattus norvegicus [23]): 800 mg/dL
- Activity (Rattus norvegicus [24]): 120 mg/dL
- Activity (Rattus norvegicus [25]): 1.4 mg/dL
- Activity (Rattus norvegicus [26]): 730 mg/dL
- Activity (Rattus norvegicus [27]): 30 mg/dL
- Activity (Rattus norvegicus [28]): 78 mg/dL
- Activity (Rattus norvegicus [29]): 755 mg/dL
- Activity (Rattus norvegicus [30]): 1.1 mg/dL
- Activity (Rattus norvegicus [31]): 0.98 mg/dL

SMILES: CC(C)(CCCCC(=O)CCCCC(C)(C)C(=O)O)C(=O)O
- Activity (Rattus norvegicus [1]): 38 mg/dL
- Activity (Rattus norvegicus [2]): 113 mg/dL
- Activity (Rattus norvegicus [3]): 36 mg/dL
- Activity (Rattus norvegicus [4]): 118 mg/dL
- Activity (Rattus norvegicus [5]): 10.6 ng/mL
- Activity (Rattus norvegicus [6]): 43 mg/dL
- Activity (Rattus norvegicus [7]): 0.058 ng/mL
- Activity (Rattus norvegicus [8]): 8.1 ng/mL
- Activity (Rattus norvegicus [9]): 8.9 ng/mL
- Activity (Rattus norvegicus [10]): 103 mg/dL
- Activity (Rattus norvegicus [11]): 24 mg/dL
- Activity (Rattus norvegicus [12]): 108 mg/dL
- Activity (Rattus norvegicus [13]): 118 mg/dL
- Activity (Rattus norvegicus [14]): 8.5 ng/mL
- Activity (Rattus norvegicus [15]): -54%
- Activity (Rattus norvegicus [16]): 9.2 ng/mL
- Activity (Rattus norvegicus [17]): 22 mg/dL
- Activity (Rattus norvegicus [18]): 1.4 mg/dL
- Activity (Rattus norvegicus [19]): 47%
- Change (Rattus norvegicus [20]): -62%
- Activity (Rattus norvegicus [21]): 110 mg/dL
- Activity (Rattus norvegicus [22]): 37 mg/dL
- Activity (Rattus norvegicus [23]): 775 mg/dL
- Activity (Rattus norvegicus [24]): 113 mg/dL
- Activity (Rattus norvegicus [25]): 1.4 mg/dL
- Activity (Rattus norvegicus [26]): 814 mg/dL
- Activity (Rattus norvegicus [27]): 29 mg/dL
- Activity (Rattus norvegicus [28]): 66 mg/dL
- Activity (Rattus norvegicus [29]): 996 mg/dL
- Activity (Rattus norvegicus [30]): 1.5 mg/dL
- Activity (Rattus norvegicus [31]): 0.81 mg/dL

SMILES: CC(C)(CCCCCC(=O)CCCCCC(C)(C)C(=O)O)C(=O)O
- Activity (Rattus norvegicus [1]): 66 mg/dL
- Activity (Rattus norvegicus [2]): 120 mg/dL
- Activity (Rattus norvegicus [3]): 75 mg/dL
- Activity (Rattus norvegicus [4]): 120 mg/dL
- Activity (Rattus norvegicus [5]): 9.9 ng/mL
- Activity (Rattus norvegicus [6]): 30 mg/dL
- Activity (Rattus norvegicus [7]): 8.1 ng/mL
- Activity (Rattus norvegicus [8]): 11.9 ng/mL
- Activity (Rattus norvegicus [9]): 9.1 ng/mL
- Activity (Rattus norvegicus [10]): 124 mg/dL
- Activity (Rattus norvegicus [11]): 23 mg/dL
- Activity (Rattus norvegicus [12]): 114 mg/dL
- Activity (Rattus norvegicus [13]): 130 mg/dL
- Activity (Rattus norvegicus [14]): 7.7 ng/mL
- Activity (Rattus norvegicus [15]): -92%
- Activity (Rattus norvegicus [16]): 6.4 ng/mL
- Activity (Rattus norvegicus [17]): 3 mg/dL
- Activity (Rattus norvegicus [18]): 1.3 mg/dL
- Activity (Rattus norvegicus [19]): 235%
- Change (Rattus norvegicus [20]): -98%
- Activity (Rattus norvegicus [21]): 117 mg/dL
- Activity (Rattus norvegicus [22]): 86 mg/dL
- Activity (Rattus norvegicus [23]): 995 mg/dL
- Activity (Rattus norvegicus [24]): 92 mg/dL
- Activity (Rattus norvegicus [25]): 1.3 mg/dL
- Activity (Rattus norvegicus [26]): 865 mg/dL
- Activity (Rattus norvegicus [27]): 28 mg/dL
- Activity (Rattus norvegicus [28]): 100 mg/dL
- Activity (Rattus norvegicus [29]): 905 mg/dL
- Activity (Rattus norvegicus [30]): 1.3 mg/dL
- Activity (Rattus norvegicus [31]): 0.98 mg/dL
